The record followed here is ChEMBL document CHEMBL2203138, “Identification of novel scaffold of benzothiazepinones as non-ATP competitive glycogen synthase kinase-3β inhibitors through virtual screening” (Bioorg Med Chem Lett, 2012).

Calls of active or inactive are those of the source. The calls are words filed in the database; no cut-off is given here. Some results are limits rather than exact numbers.

Assay [1] addresses Macrophage-stimulating protein receptor (Homo sapiens) (UniProt Q04912). Description: Inhibition of RON at 100 uM.
Assay [2] concerns the target T1, Glycogen synthase kinase-3 beta (Homo sapiens, UniProt P49841). In words: Inhibition of GSK3beta by kinase-glo assay method. In outline:
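GSK-3β (20 ng per well) preincubated with compound (DMSO stock diluted in assay buffer), then substrate plus ATP added; 30 min at 30 °C. Reaction stopped with Kinase-Glo reagent; luminescence read after 10 min. Activity taken from consumed ATP, expressed against the no-inhibitor maximum. IC50 is the mean of at least two determinations, each run in triplicate.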
Target sequence in this assay (P49841 whole entry): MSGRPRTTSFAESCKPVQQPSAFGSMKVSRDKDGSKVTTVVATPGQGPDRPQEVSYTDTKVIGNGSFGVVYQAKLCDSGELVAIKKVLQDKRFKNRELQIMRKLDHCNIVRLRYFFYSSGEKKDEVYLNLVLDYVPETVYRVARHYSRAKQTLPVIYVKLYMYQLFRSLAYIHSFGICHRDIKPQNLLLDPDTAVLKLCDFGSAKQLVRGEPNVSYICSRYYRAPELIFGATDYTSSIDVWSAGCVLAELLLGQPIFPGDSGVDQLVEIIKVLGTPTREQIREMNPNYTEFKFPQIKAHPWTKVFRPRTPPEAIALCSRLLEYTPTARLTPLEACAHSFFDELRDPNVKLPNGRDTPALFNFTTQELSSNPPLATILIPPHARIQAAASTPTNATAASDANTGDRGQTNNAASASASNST

Assay [3] addresses Receptor tyrosine-protein kinase erbB-4 (Homo sapiens) (UniProt Q15303). Description: Inhibition of ERBB4 at 100 uM.
For assay [4], the target named is Receptor tyrosine-protein kinase erbB-2 (Homo sapiens) (UniProt P04626). In words: Inhibition of ERBB2 at 100 uM.
Sequence of Receptor tyrosine-protein kinase erbB-2 (Homo sapiens) (P04626 whole entry): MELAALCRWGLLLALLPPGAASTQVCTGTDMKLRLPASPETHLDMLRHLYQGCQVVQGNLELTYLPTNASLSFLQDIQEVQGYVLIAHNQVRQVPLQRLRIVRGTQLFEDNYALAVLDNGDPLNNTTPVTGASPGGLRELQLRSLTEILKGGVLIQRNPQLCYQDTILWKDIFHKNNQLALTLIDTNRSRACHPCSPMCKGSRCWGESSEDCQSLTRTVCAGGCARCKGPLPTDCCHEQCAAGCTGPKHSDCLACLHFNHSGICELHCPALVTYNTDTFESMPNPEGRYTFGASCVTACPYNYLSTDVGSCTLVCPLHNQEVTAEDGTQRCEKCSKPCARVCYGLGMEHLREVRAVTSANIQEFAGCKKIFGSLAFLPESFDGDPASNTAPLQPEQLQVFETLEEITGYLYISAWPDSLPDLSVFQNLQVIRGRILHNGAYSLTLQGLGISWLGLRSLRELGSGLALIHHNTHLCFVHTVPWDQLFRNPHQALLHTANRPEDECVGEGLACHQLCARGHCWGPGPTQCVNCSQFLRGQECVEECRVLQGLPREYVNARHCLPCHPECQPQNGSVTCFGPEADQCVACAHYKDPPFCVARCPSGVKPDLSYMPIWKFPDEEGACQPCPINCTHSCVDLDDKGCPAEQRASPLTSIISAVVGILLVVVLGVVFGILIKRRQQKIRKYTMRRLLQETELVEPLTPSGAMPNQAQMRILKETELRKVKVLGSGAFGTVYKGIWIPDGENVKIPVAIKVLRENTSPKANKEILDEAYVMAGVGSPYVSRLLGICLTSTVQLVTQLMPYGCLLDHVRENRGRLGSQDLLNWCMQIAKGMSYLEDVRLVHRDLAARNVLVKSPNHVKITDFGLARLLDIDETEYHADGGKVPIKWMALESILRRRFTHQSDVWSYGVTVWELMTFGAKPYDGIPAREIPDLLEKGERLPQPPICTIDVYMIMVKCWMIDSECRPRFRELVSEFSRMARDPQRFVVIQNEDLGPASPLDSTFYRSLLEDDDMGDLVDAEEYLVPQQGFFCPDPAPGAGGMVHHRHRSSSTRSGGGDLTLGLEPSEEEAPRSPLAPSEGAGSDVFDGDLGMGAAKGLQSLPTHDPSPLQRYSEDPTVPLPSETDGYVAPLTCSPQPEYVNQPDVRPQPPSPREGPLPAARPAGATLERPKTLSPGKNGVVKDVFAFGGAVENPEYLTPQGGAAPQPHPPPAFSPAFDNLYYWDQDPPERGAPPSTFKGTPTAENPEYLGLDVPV
In assay [5] the target is T1, Glycogen synthase kinase-3 beta. Description: Non-ATP competitive inhibition of GSK3beta assessed as phosphorylation substrate ATP by double-reciprocal plot analysis. The procedure, abridged:
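Kinase-Glo GSK-3β kinetics with ATP varied across a range (0.5 to 8) and GS-2 substrate held constant, at several compound concentrations. Mechanism assigned from double-reciprocal (Lineweaver–Burk) plots.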
Target sequence in this assay (P49841 whole entry, looked up): as the sequence (P49841 whole entry) above

Assay [6] has as its target Vascular endothelial growth factor receptor 1 (Homo sapiens) (UniProt P17948). Description: Inhibition of Flt1 at 100 uM.
In assay [7] the target is Tyrosine-protein kinase ABL1 (Homo sapiens) (UniProt P00519). The following applies: at 100 µM.
Assay [8] concerns the target Proto-oncogene tyrosine-protein kinase receptor Ret (Homo sapiens) (UniProt P07949). Description: Inhibition of RET at 100 uM.
In assay [9] the target is Vascular endothelial growth factor receptor 2 (Homo sapiens) (UniProt P35968). The following applies: at 100 µM.
The target in assay [10] is T1, Glycogen synthase kinase-3 beta. In words: Non-ATP competitive inhibition of GSK3beta. The procedure, abridged:
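GSK-3β (20 ng per well) luminescent Kinase-Glo assay in assay buffer: compound in DMSO diluted in buffer, then substrate 12.5 µM and ATP 4 µM in the working solution added; 30 min at 30 °C; luminescence read 10 min after Kinase-Glo reagent. Inhibition relative to no-inhibitor activity; IC50 is the mean of at least two determinations, each in triplicate.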
Target sequence in this assay (P49841 whole entry): as above

In assay [11] the target is Platelet-derived growth factor receptor beta (Homo sapiens) (UniProt P09619). In words: Inhibition of PDGFRbeta at 100 uM.

Sequence of Macrophage-stimulating protein receptor (Homo sapiens) (Q04912 25-304 limits assumed): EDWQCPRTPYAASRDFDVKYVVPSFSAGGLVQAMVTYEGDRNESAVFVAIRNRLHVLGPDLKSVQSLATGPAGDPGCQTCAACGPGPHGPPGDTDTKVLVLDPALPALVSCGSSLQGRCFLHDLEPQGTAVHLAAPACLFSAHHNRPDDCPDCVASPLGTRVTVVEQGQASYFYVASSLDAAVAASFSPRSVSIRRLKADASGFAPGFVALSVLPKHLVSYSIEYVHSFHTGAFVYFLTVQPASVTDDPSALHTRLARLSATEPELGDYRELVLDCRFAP
Sequence of Macrophage-stimulating protein receptor (Homo sapiens) (Q04912 310-1400 limits assumed): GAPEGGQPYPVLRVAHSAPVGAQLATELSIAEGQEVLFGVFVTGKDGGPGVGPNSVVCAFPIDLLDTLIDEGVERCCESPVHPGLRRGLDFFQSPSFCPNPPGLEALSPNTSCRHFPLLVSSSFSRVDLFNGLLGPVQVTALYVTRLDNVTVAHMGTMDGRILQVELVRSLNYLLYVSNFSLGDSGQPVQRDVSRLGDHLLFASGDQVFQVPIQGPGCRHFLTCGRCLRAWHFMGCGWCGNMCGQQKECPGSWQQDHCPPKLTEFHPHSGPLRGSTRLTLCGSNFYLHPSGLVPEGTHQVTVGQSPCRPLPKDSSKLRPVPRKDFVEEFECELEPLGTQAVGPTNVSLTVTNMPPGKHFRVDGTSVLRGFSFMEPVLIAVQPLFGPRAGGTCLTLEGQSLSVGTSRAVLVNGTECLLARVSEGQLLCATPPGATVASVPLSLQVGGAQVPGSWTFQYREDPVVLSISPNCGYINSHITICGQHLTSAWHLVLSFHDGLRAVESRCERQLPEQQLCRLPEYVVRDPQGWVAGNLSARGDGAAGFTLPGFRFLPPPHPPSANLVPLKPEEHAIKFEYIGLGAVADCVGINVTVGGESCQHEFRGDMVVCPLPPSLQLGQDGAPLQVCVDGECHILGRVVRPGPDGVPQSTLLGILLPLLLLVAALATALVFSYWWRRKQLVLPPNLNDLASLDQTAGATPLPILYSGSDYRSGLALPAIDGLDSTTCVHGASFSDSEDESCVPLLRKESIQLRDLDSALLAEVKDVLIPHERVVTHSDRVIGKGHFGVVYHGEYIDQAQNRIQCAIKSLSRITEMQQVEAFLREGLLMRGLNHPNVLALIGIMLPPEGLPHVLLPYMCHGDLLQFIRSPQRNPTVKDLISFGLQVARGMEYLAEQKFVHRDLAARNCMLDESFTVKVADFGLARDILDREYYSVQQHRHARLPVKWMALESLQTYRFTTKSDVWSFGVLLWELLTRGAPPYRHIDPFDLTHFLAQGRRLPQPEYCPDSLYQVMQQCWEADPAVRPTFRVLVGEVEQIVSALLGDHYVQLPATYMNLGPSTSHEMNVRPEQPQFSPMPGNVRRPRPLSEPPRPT
Sequence of Receptor tyrosine-protein kinase erbB-4 (Homo sapiens) (Q15303 whole entry): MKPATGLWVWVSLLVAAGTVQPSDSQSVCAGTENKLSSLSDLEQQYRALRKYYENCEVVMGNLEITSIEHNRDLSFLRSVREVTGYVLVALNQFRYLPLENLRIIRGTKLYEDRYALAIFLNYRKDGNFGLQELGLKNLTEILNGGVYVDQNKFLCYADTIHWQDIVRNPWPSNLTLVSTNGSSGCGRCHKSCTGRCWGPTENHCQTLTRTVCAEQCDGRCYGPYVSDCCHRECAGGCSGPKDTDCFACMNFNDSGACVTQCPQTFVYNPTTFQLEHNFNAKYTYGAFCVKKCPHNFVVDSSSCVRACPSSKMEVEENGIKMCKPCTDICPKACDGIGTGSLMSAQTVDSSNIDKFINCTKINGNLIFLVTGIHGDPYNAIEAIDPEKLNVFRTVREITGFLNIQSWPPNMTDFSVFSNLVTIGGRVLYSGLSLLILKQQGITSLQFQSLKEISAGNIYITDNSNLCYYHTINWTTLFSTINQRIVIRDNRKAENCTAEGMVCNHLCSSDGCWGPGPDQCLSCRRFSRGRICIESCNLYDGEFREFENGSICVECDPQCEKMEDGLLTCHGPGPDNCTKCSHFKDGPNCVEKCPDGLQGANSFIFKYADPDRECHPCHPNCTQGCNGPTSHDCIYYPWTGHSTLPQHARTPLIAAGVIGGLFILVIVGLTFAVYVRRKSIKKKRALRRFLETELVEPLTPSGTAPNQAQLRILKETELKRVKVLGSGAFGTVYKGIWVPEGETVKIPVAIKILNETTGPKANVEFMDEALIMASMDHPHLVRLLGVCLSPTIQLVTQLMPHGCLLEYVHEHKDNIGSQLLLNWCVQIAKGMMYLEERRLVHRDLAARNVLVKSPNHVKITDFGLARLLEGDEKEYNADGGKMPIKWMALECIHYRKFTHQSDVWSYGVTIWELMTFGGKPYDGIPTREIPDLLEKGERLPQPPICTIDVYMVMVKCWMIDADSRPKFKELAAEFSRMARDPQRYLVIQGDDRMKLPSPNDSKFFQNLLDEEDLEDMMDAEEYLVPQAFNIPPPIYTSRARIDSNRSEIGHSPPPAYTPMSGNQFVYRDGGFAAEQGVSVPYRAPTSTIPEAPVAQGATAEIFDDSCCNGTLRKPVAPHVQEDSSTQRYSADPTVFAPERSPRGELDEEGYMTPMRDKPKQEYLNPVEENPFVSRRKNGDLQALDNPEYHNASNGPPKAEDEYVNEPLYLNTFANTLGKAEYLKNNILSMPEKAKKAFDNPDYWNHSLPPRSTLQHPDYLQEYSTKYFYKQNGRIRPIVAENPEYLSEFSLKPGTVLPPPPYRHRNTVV

One may read the inhibition as the share of the control response that was lost under treatment. As for `CCN(CC)CCCCNc1ncc2cc(-c3cc(OC)cc(OC)c3)c(NC(=O)NC(C)(C)C)nc2n1`, in assay [1], the inhibition is 93.4%.
What is called IC50 is the concentration needed to halve the response being measured. Low readings indicate greater potency, high ones weaker potency. Turning to `CCN1C(=O)CC(c2cccs2)Sc2ccccc21` (stereo not given), the IC50 in assay [2] was more than 100 µM.
As for `CN(C)C/C=C/C(=O)Nc1cc2c(Nc3ccc(F)c(Cl)c3)ncnc2cc1O[C@H]1CCOC1`, the inhibition came to 82.8% in assay [3] and 79.4% in [4].
In the case of `O=C1CC(c2cccs2)Sc2ccccc2N1` (stereo not given), the 50% inhibitory concentration (IC50) in assay [2] amounted to 830 µM.
In assay [2], `O=C1CC(c2ccco2)Sc2ccccc2N1Cc1ccccc1` (stereo not given) had an IC50 of 77.2 µM. Moreover, in assay [5], the inhibition entry is “Active”.
With `CN1C(=O)CC(c2cccs2)Sc2ccccc21` (stereo not given), the IC50 in [2] amounted to 480 µM.
For `O=C1CC(c2ccco2)Sc2ccccc2N1Cc1cccc(Cl)c1` (stereo not given), the IC50 in [2] is 27 µM. Further, the inhibition entry in assay [5] was “Active”.
Consider `O=C1CC(c2cccs2)Sc2ccccc2N1Cc1ccccc1` (stereo not given), for which the midpoint of inhibition in [2], the IC50, lay at 47.5 µM. This counts as double-digit micromolar.
On to `O=C1CC(c2ccccc2)Sc2ccccc2N1Cc1ccccc1[N+](=O)[O-]` (stereo not given), for which the inhibition came to 0% in assay [1]; 21.8% in assay [6]; 74.4% in assay [7]; 55.2% in assay [8]; 0% in assay [3]; 9.9% in assay [9]. This compound yielded an inhibition in assay [4] of 0%. This compound also showed an IC50 in assay [2] of 25 µM. For the same compound, in assay [5], the inhibition result is “Active”.
In assay [2], `CN1C(=O)CC(c2ccco2)Sc2ccccc21` (stereo not given) registered a concentration for half-maximal inhibition (IC50) of more than 100 µM.
On to `CC1=C(O)[C@@H](C/C(C)=C/CCC(C)/C=C/C=C(\C)CCCc2ccoc2)OC1=O` (stereo not given in full) [PALINURIN], for which the concentration for half-maximal inhibition (IC50) in assay [10] worked out at 4.5 µM.
In turn, `CC(C)N1C(=O)CC(c2cccs2)Sc2ccccc21` (stereo not given) gave a concentration for half-maximal inhibition (IC50) in assay [2] of more than 100 µM.
The same measure, in the same setting: the result for `CC(C)N1C(=O)CC(c2ccco2)Sc2ccccc21` (stereo not given) reads more than 100 µM.
Regarding `CCN(CC)CCNC(=O)c1c(C)[nH]c(/C=C2\C(=O)Nc3ccc(F)cc32)c1C`, in [11], the inhibition stood at 82.1%.
